This note sets out measurements from ChEMBL document CHEMBL4138106, “Indole-coumarin-thiadiazole hybrids: An appraisal of their MCF-7 cell growth inhibition, apoptotic, antimetastatic and computational Bcl-2 binding potential” (Eur J Med Chem, 2017).

In general, IC50 refers to the concentration needed to halve the response being measured.

One test concerns Vero. Description: Cytotoxicity against African green monkey Vero cells assessed as growth inhibition after 48 hrs by MTT assay. To be noted: Chlorocebus sabaeus. It counts as cell-based. In a few lines:
(§1)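 Cells grown in DMEM with 10% FBS plus antibiotics at 37 °C under 5% CO2. 5×10^3 cells/well seeded and cultured overnight, then exposed to a range of concentrations for 48 h. Working dilutions made in DMEM from 25 mM DMSO stocks, with DMSO vehicle controls and vincristine as positive control. MTT at 1 mg/mL for 4 h, formazan dissolved in DMSO, A570. Viability taken relative to vehicle after blank subtraction.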
(Formazan colour is commonly taken as a measure of viable cells.)

Test [1] has as its system MCF7. Description: Cytotoxicity against human MCF7 cells assessed as growth inhibition after 48 hrs by MTT assay. It counts as functional, cell-based. The settings on record: MCF7, 48 h. In a few lines:
as §1

Test [2] relates to MCF7. In words: Induction of apoptosis in human MCF7 cells assessed as nuclear fragmented DNA formation at 10 uM after 24 hrs by Hoechst 33342 staining based bright blue field inverted fluorescence microscopic analysis. Type of test: functional, cell-based. In a few lines: (§2)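 Treated MCF-7 cells were incubated for 10 min with Hoechst 33342 stock diluted 1:2,000 in PBS. Nuclei were examined by inverted fluorescence microscopy for condensation and fragmentation, compared with vehicle-control cells.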

Test [3] concerns MCF7. Description: Induction of apoptosis in human MCF7 cells assessed as expression in caspase 9 at 10 uM after 24 hrs by spectrofluorimetric analysis. Type of test: functional, cell-based. In a few lines: (§3)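 Initiator caspases 2, 8 and 9 measured in MCF-7 cells after 24 h exposure to 10 μM, using a fluorogenic caspase profiling kit (ex 380/em 460 nm). Signals normalized to vehicle control, set as 1, and expressed as fold change. Mean ± SD of three independent trials.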

Test [4] has as its system MCF7. In words: Inhibition of cell migration of human MCF7 cells after 24 hrs by inverted microscopy based monolayer wound healing migration assay. Type of test: functional. Summed up: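 About 1×10^5 MCF-7 cells/well grown in DMEM to 80% confluence, then a single scratch made. Debris washed off with PBS and cells treated with test compound, with vincristine as positive control and a vehicle control. Wound gap imaged at 0, 24 and 48 h by inverted microscopy with a stage and eyepiece micrometer. Run in triplicate.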

For test [5], the system named is MCF7. In words: Induction of apoptosis in human MCF7 cells assessed as late apoptotic cells at 10 uM after 24 hrs by Acridine orange-ethidium bromide dual staining based fluorescence microscopic analysis. It counts as functional, cell-based. In a few lines: (§4)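 MCF-7 cells in 96-well plates exposed to test compound for 24 h at 37 °C in 5% CO2. Gross morphology first checked by phase contrast. Medium then removed and acridine orange (7.5 μg)/ethidium bromide (25 μg) stain added. Cells viewed by fluorescence microscopy through an FITC filter and scored as viable, early apoptotic, late apoptotic or nonviable by colour and nuclear form, against vehicle control.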

In test [6] the test system is MCF7. Description: Induction of apoptosis in human MCF7 cells assessed as cell shrinkage at 10 uM after 24 hrs by Acridine orange-ethidium bromide dual staining based fluorescence microscopic analysis. Type of test: functional.
For test [7], the system named is MCF7. In words: Induction of apoptosis in human MCF7 cells assessed as condensed nuclei formation at 10 uM after 24 hrs by Acridine orange-ethidium bromide dual staining based fluorescence microscopic analysis. It counts as functional, cell-based. Summed up:
as §4

For test [8], the system named is MCF7. Description: Induction of apoptosis in human MCF7 cells assessed as condensed chromatin formation at 10 uM after 24 hrs by Acridine orange-ethidium bromide dual staining based fluorescence microscopic analysis. Type of test: functional, cell-based. Summed up:
as §4

In test [9] the test system is MCF7. In words: Induction of apoptosis in human MCF7 cells assessed as deviations in cell morphology at 10 uM after 24 hrs by Acridine orange-ethidium bromide dual staining based fluorescence microscopic analysis. Type of test: functional.
In test [10] the test system is MCF7. In words: Induction of apoptosis in human MCF7 cells assessed as loss of cell membrane integrity at 10 uM after 24 hrs by Acridine orange-ethidium bromide dual staining based fluorescence microscopic analysis. It counts as functional.
Test [11] concerns MCF7. In words: Induction of apoptosis in human MCF7 cells assessed as chromatin condensation at 10 uM after 24 hrs by APOPercentage dye based light microscopic analysis. Type of test: functional, cell-based. In a few lines: (§5)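 1×10^4 MCF-7 cells grown 48 h to sub-confluence in 96-well plates, then exposed for 24 h. Medium replaced with medium containing APOPercentage dye (phosphatidylserine exposure) for 1 h. Purple-red cells imaged by light microscopy. Cells then lysed and released dye read at 550 nm, against vehicle control.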

The test system of test [12] is MCF7. Description: Induction of apoptosis in human MCF7 cells assessed as formation of apoptotic body at 10 uM after 24 hrs by Acridine orange-ethidium bromide dual staining based fluorescence microscopic analysis. Type of test: functional, cell-based.
The test system of test [13] is MCF7. In words: Induction of apoptosis in human MCF7 cells assessed as nuclear chromatin condensation at 10 uM after 24 hrs by Hoechst 33342 staining based bright blue field inverted fluorescence microscopic analysis. It counts as functional, cell-based. In a few lines: as §2
In test [14] the test system is MCF7. Description: Induction of apoptosis in human MCF7 cells assessed as reduction in cell volume at 10 uM after 24 hrs by APOPercentage dye based light microscopic analysis. It counts as functional. Summed up:
as §5

Test [15] deals with MCF7. In words: Induction of apoptosis in human MCF7 cells assessed as expression in caspase 2 at 10 uM after 24 hrs by spectrofluorimetric analysis. It counts as functional, cell-based. Summed up: as §3
For test [16], the system named is MCF7. In words: Induction of apoptosis in human MCF7 cells assessed as late apoptotic cells at 10 uM after 24 hrs by fluorescein-12-dUTP/propidium iodide staining based TUNEL assay. It counts as functional, cell-based. In a few lines:
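About 1×10^5 MCF-7 cells/well in 24-well plates treated for 24 h. Cells fixed in 4% paraformaldehyde and permeabilized with 0.2% Triton X-100. Labelled with 50 µM fluorescein-12-dUTP and rTdT for 1 h at 37 °C, stopped with 2×SSC, counterstained with 1 mg/mL propidium iodide. Green TUNEL-positive nuclei scored by fluorescence microscopy.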

Test [17] deals with MCF7. Description: Induction of apoptosis in human MCF7 cells assessed as early apoptotic cells at 10 uM after 24 hrs by Acridine orange-ethidium bromide dual staining based fluorescence microscopic analysis. Type of test: functional, cell-based. Summed up: as §4
Test [18] concerns MCF7. Description: Induction of apoptosis in human MCF7 cells assessed as expression in caspase 8 at 10 uM after 24 hrs by spectrofluorimetric analysis. Type of test: functional, cell-based. Summed up: as §3
For test [19], the system named is MCF7. In words: Induction of apoptosis in human MCF7 cells assessed as fragmented nuclei formation at 10 uM after 24 hrs by Acridine orange-ethidium bromide dual staining based fluorescence microscopic analysis. It counts as functional, cell-based. In a few lines: as §4
The test system of test [20] is MCF7. Description: Induction of apoptosis in human MCF7 cells assessed as dead cells at 10 uM after 24 hrs by Acridine orange-ethidium bromide dual staining based fluorescence microscopic analysis. Type of test: functional, cell-based. Summed up: as §4

The source made the active and inactive calls. The rule behind the calls is not given here.

For the molecule `C/C(=N/c1nnc(Cc2c[nH]c3ccccc23)s1)c1cc2cc(Br)ccc2oc1=O`, the IC50 is 113 µM in the test with Vero and 82.1 µM in the test with MCF7 [1].

`C/C(=N/c1nnc(CCc2c[nH]c3ccccc23)s1)c1cc2cc(Br)ccc2oc1=O`: the values for the IC50 in the test on Vero and in the test on MCF7 [1] were 43.1 µM and 36.1 µM, respectively.

Turning to `C/C(=N/c1nnc(CCCc2c[nH]c3ccccc23)s1)c1cc2cc(Br)ccc2oc1=O`, the outcome in the test on MCF7 [2], with MCF7 [3], in the test on MCF7 [5], in the test with MCF7 [6], in the test with MCF7 [7] and in the test on MCF7 [8] was Active. The result with MCF7 [9], with MCF7 [10], with MCF7 [11], in the test with MCF7 [12], in the test with MCF7 [13] and with MCF7 [14] was Active. In addition, the result in the test on MCF7 [16], in the test with MCF7 [17], with MCF7 [18], with MCF7 [19] and with MCF7 [20] was Active. Moreover, in the test with MCF7 [4], the inhibition entry is “Active”. The IC50 worked out at 116 µM in the test on Vero and 8.01 µM in the test with MCF7 [1]. In addition, the result with MCF7 [15] was inactive.
